Bioassay records deposited in PubChem by Broad Institute.
Only a selection was taken, and hits are over-represented in it overall.
GASC1 inh – KDM4C (human) demethylase inhibition; Q9H3R0; GST-KDM4C 2-372, H3K9me3 peptide, LANCE TR-FRET; inhibition, % at 12.5 µM; 96,000 tested, 0.15% active;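 active = mean replicate inhibition above about 25%, with at least 55% of replicates also reaching it, limit read from the data, passing the limit was not always enough; inconclusive = only one of those two conditions met; inactive = neither condition met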
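Material: N-terminal GST-fused human GASC-1 (KDM4C) fragment, residues 2-372. Input: 10 nM enzyme. Incubation: enzyme reaction 30 min, then detection 60 min, both room temperature. Doses: one test concentration per compound. Read-out basis: inhibition from TR-FRET ratio decrease. Detection: LANCE TR-FRET, excitation 340 nm, emissions 618 and 671 nm.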
T cruzi growth-1 – inhibitors of T. cruzi proliferation | inhibition, % at 8.34 µM | 77,000 tested, 5.9% active | T. cruzi beta-gal in NIH3T3, GalScreen luminescence, 90 h;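 active = mean inhibition above about 93%, with at least 55% of replicates each passing it, limit read from the data, passing the limit was not always enough; inconclusive = only one of those two conditions holds; inactive = neither condition holds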
IDH1 mut inh – blocks human IDH1 R132H reductase activity; diaphorase/resazurin fluorescence, 60 min; inhibition, % at 10 µM; 70,000 tested, 0.18% active; AID 624101; in the data active = inhibition above about 34%; inconclusive = no clear call, values can overlap the other calls; inactive = below about 11%;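 also: 0% = DMSO and 100% = no enzyme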
Target sequence (O75874 whole entry R132H): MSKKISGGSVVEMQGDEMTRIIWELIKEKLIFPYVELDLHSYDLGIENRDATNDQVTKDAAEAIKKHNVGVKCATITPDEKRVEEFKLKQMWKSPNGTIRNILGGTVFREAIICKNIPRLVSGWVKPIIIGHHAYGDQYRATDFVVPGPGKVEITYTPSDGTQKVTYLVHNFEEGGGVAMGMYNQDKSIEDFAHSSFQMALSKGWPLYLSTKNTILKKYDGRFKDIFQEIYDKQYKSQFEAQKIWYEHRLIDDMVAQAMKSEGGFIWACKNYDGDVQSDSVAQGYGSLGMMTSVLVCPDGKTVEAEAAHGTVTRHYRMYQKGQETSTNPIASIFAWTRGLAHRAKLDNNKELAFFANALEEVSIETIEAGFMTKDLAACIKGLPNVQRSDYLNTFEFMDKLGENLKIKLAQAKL
T cruzi growth-2 – Trypanosoma cruzi proliferation inhibition. T. cruzi beta-gal in NIH3T3, GalScreen luminescence, 90 h. shares compounds with T cruzi growth-1. 5,600 tested, 72% active. inhibition, % at 8.35 µM;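 active = mean replicate inhibition above about 95% and at least 55% of replicates individually reaching it, limit read from the data; inconclusive = only one of the two criteria is met; inactive = neither criterion is met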
T cruzi growth-3 – inhibitors of T. cruzi proliferation | shares compounds with T cruzi growth-1 | T. cruzi beta-gal in NIH3T3, GalScreen luminescence, 90 h | inhibition, % at 2.09 µM | 5,600 tested, 21% active;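 active = mean inhibition above about 95%, with at least 55% of replicates also reaching it, limit read from the data; inconclusive = meets just one of the two conditions; inactive = meets neither condition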;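 also: plate controls were neutral control median for no effect and positive control median for full effect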
NIH3T3 tox – NIH/3T3 (mouse) viability loss; shares compounds with T cruzi growth-1; NIH/3T3 viability, CellTiter-Glo ATP luminescence, 90 h; cytotoxicity (signal decrease), % at 8.35 µM; 5,600 tested, 14% active; AID 651742;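 active = mean signal decrease across replicates above about 35% based on untreated-well scatter, with enough replicates individually passing, limit read from the data; inconclusive = no rule stated though some were filed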;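 also: 0% = median of neutral control wells and 100% = median of positive control wells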
3T3 cytotox 2 – cytotoxicity in mouse NIH/3T3 fibroblasts. NIH/3T3 viability, CellTiter-Glo ATP luminescence, 90 h. shares compounds with T cruzi growth-1. 5,600 tested, 56% active. inhibition, % at 24.9 µM. AID 651744;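 active = mean loss of cell viability signal at or above a set limit, and enough replicates individually reaching it; inconclusive = meets only the mean limit or only the replicate share; inactive = meets neither condition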;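 also: 0% = median of neutral control wells and 100% = median of positive control wells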
Starred values were filed as active, the others as inactive; ? = inconclusive; . = no result given.

SMILES	GASC1 inh	T cruzi growth-1	IDH1 mut inh	T cruzi growth-2	T cruzi growth-3	NIH3T3 tox	3T3 cytotox 2
O=C(Nc1cccc(F)c1)N1CCCCN2[C@H](C1)[C@H](c1ccc(C#CC3CC3)cc1)[C@@H]2CO	-1	118*	.	110*	87	10	11
CC(C)C(NC=O)C(=O)OCC(O)C(O)C(O)C(O)COC(=O)C(NC=O)C(C)C (configuration not stated)	.	.	0	.	.	.	.
COc1ccc2c(c1)c(=O)oc1c(C)c(OCC(=O)NCC3CCCO3)ccc12 (configuration not stated)	.	.	0	.	.	.	.
O=C(C1CC1)N1CCCCN2[C@@H](CO)[C@H](c3ccc(-c4cccc(F)c4)cc3)[C@@H]2C1	0	?	.	100*	87	22	37*
CN(C)CC#Cc1ccc([C@@H]2[C@@H](CO)N3CCCCN(C(=O)Nc4ccccc4F)C[C@H]23)cc1	4	-11	.	.	.	.	.
CS(=O)(=O)N(CC(=O)Nc1cccc(Br)c1)c1cccc2ccccc12	.	.	0	.	.	.	.
O=C(O)[C@@H]1[C@@H](CO)[C@@H]2Cn3c(ccc(/C=C/c4ccccc4)c3=O)[C@@H]2N1Cc1ccc2c(c1)OCO2	2	102*	.	50	0	17	101*
O=C(NO)c1cccc(C(=O)N/N=C/c2cccc(Br)c2)c1	.	.	0	.	.	.	.
CCn1c(SCC(=O)Nc2ccc(F)cc2F)nnc1-c1ccccc1OC	.	.	0	.	.	.	.
C[C@@H]1CN([C@H](C)CO)C(=O)Cc2cc(NC(=O)Cc3ccccc3)ccc2O[C@H]1CN(C)Cc1ccc2c(c1)OCO2	-1	12	1	.	.	.	.
N#C[C@@H]1[C@@H](c2ccc(-c3ccccc3F)cc2)[C@H](CO)N1C(=O)Cc1ccccc1	0	63	.	.	.	.	.
CCCC#Cc1ccc([C@@H]2[C@@H](C#N)N(C(=O)C3CCOCC3)[C@H]2CO)cc1	-1	63	.	.	.	.	.
O=C(C[C@@H]1CC[C@H]2[C@@H](COC[C@H](O)CN2Cc2ccc(Oc3ccccc3)cc2)O1)Nc1nccs1	-2	193*	.	104*	36	-13	?
Cc1ccc(-c2cnc3c(c2)C(=O)N([C@@H](C)CO)C[C@@H](C)[C@H](CN(C)CC2CCCC2)O3)cc1	4	52	-1	.	.	.	.
C[C@@H]1CCCCO[C@H](CN(C)C(=O)CCCN(C)C)[C@H](C)CN([C@@H](C)CO)C(=O)c2cc(NS(C)(=O)=O)ccc2O1	2	17	1	.	.	.	.
COc1ccc([N+](=O)[O-])cc1N(CC(=O)Nc1ccccc1Br)S(C)(=O)=O	.	.	2	.	.	.	.
O=C(C[C@H]1CC[C@H]2[C@@H](COC[C@@H](O)CN2Cc2ccc3c(c2)OCO3)O1)Nc1ccc(-c2ccccc2)cc1	4	113*	.	99*	85	31	69*
Cc1ccc(NC(=O)C(C)Sc2nnc(-c3ccc([N+](=O)[O-])cc3)n2-c2ccccc2)cc1 (configuration not stated)	.	.	0	.	.	.	.
C[C@@H]1CCCCO[C@H](CN(C)C(=O)Nc2ccccc2)[C@@H](C)CN([C@H](C)CO)C(=O)c2cc(NS(=O)(=O)c3ccc(Cl)cc3)ccc2O1	0	63	0	.	.	.	.
Cc1ccc(NC(=O)CC2NC3CCCCC3NC2=O)cc1Cl (configuration not stated)	.	.	0	.	.	.	.
COCC(=O)N1CCCCN2[C@@H](CO)[C@H](c3ccc(C#Cc4cccnc4)cc3)[C@@H]2C1	0	99*	.	93	36	13	22
C[C@@H]1CN([C@@H](C)CO)S(=O)(=O)c2ccc(C3=CCCCC3)cc2O[C@@H]1CN(C)C(=O)C1CCCCC1	9	119*	.	105*	93	34	106*
C[C@@H]1CN([C@H](C)CO)S(=O)(=O)c2ccc(C#CC3CCCC3)cc2O[C@@H]1CN(C)C(=O)Nc1cc(F)ccc1F	0	.	1	.	.	.	.
COc1ccc(NC(=O)N(C)C[C@H]2Oc3cc(-c4ccc(C)cc4)ccc3S(=O)(=O)N([C@H](C)CO)C[C@H]2C)cc1	-3	102*	0	104*	71	1	-1
C[C@@H]1CN([C@@H](C)CO)S(=O)(=O)c2ccc(-c3ccc(F)cc3)cc2O[C@H]1CN(C)C(=O)Nc1ccccc1F	-1	16	.	.	.	.	.
SMILES	GASC1 inh	T cruzi growth-1	IDH1 mut inh	T cruzi growth-2	T cruzi growth-3	NIH3T3 tox	3T3 cytotox 2
O=C(CC1NCCNC1=O)Nc1cccc(Cl)c1Cl (configuration not stated)	.	.	0	.	.	.	.
O=C(C[C@@H]1CC[C@H]2[C@@H](COC[C@H](O)CN2C(=O)Nc2ccc(Cl)c(Cl)c2)O1)NCc1ccc(Cl)cc1	-2	84	.	.	.	.	.
COc1ccccc1CC(=O)Nc1cc(Cl)ccc1C(=O)O	.	.	-1	.	.	.	.
COc1ccc(S(=O)(=O)N(C)C[C@@H]2Oc3ccc(NC(=O)Cc4cn(C)c5ccccc45)cc3C(=O)N([C@@H](C)CO)C[C@H]2C)cc1	3	58	-19	.	.	.	.
C[C@@H]1CN([C@H](C)CO)C(=O)c2cc(NC(=O)Cc3ccccc3)ccc2O[C@@H](C)CCCCO[C@@H]1CN(C)Cc1ccc(Cl)c(Cl)c1	0	91	.	.	.	.	.
Cc1cc2nnc(SCC(=O)Nc3ccc(Cl)c(C(F)(F)F)c3)n2c2ccccc12	.	.	0	.	.	.	.
C[C@@H]1CN([C@@H](C)CO)C(=O)c2cc(NC(=O)Nc3ccc(F)cc3)ccc2O[C@@H](C)CCCCO[C@H]1CN(C)C(=O)C1CCCCC1	0	82	2	.	.	.	.
CN(C)S(=O)(=O)N(CC(=O)Nc1c(F)cccc1F)c1ccccc1	.	.	0	.	.	.	.
C[C@@H]1CCCCO[C@H](CN(C)S(=O)(=O)c2ccc(Cl)cc2)[C@@H](C)CN([C@H](C)CO)C(=O)c2cc(NC(=O)NC3CCCCC3)ccc2O1	0	27	4	.	.	.	.
O=C(Nc1ccccc1)N1CCCCN2[C@H](CO)[C@@H](c3ccc(C#Cc4cccnc4)cc3)[C@H]2C1	-1	-4	.	.	.	.	.
Cn1c(Cc2cccc3ccccc23)nnc1SCC(=O)N1CCc2ccccc21	.	.	-1	.	.	.	.
C[C@@H]1CN([C@@H](C)CO)C(=O)c2cc(NS(=O)(=O)c3ccc(Cl)cc3)ccc2O[C@@H](C)CCCCO[C@H]1CN(C)S(=O)(=O)c1ccc(Cl)cc1	-1	111*	0	108*	79	22	-2
COc1ccccc1C#Cc1ccc2c(c1)O[C@@H](CN(C)Cc1ccncc1)[C@H](C)CN([C@@H](C)CO)S2(=O)=O	-2	121*	0	100*	94	73*	81*
C[C@@H]1CCCCO[C@H](CN(C)CC2CCCCC2)[C@@H](C)CN([C@H](C)CO)C(=O)c2cc(NC(=O)Nc3ccc4c(c3)OCO4)ccc2O1	15	97*	.	109*	112*	12	83*
